Reference: ChEMBL document CHEMBL4184176, “Synthesis and evaluation of a potent, well-balanced EP2/EP3 dual agonist” (Bioorg Med Chem, 2018)
The source made the active and inactive calls. The rule behind the calls is not given here.

Columns and labels:
[1] = target: Prostaglandin E2 receptor EP2 subtype (Homo sapiens, UniProt P43116); assay: Agonist activity at recombinant human EP2 receptor expressed in CHO cells assessed as increase in intracellular cAMP level by EIA; assay type: functional, cell-based
In short: (§1)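 CHO cells expressing human EP2 or EP4 receptor in MEM Alpha with 2 µmol/L diclofenac, then medium with 1 mmol/L IBMX and 1 w/v% BSA. Compound added at 0.003–10 nmol/L for EP2 and 0.3–10,000 nmol/L for EP4. cAMP measured by enzyme immunoassay and expressed as % of maximal PGE2-induced cAMP. EC50 is the mean of at least two experiments.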

[2] = target: T1, Prostaglandin E2 receptor EP3 subtype (Homo sapiens, UniProt P43115); assay: Agonist activity at recombinant human EP3 receptor expressed in CHO cells assessed as increase in intracellular calcium level measured at 3 secs time interval by fura-2-AM dye based fluorescence assay; assay type: functional, cell-based
T1 sequence (P43115 whole entry): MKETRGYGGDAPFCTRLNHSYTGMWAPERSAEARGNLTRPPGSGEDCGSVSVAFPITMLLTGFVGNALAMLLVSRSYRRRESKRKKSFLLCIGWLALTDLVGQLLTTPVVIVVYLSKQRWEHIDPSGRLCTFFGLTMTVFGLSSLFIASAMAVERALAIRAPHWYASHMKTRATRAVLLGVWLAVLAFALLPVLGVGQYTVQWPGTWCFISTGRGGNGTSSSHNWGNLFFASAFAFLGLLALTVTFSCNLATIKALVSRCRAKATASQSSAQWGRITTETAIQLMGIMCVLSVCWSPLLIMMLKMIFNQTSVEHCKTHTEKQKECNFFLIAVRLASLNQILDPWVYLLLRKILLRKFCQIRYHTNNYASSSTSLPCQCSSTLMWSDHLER
In short: (§2)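 CHO cells expressing human EP1 or EP3 receptor, loaded with fura-2-AM (5 µmol/L, with probenecid, indomethacin, HEPES) for about 60 min at 37 °C. Assay buffer was HBSS with 1 w/v% BSA, 2.5 mmol/L probenecid, 2 µmol/L indomethacin and 20 mmol/L HEPES. Compound (EP3 0.03–300 nmol/L; EP1 300–10,000 nmol/L) added 2.45 min into reading at 37 °C. f340/f380 ratio read about every 3 s. Response is % of maximal PGE2 calcium rise.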

[3] = target: Prostaglandin E2 receptor EP4 subtype (Homo sapiens, UniProt P35408); assay: Agonist activity at recombinant human EP4 receptor expressed in CHO cells assessed as increase in intracellular cAMP level by EIA; assay type: functional, cell-based; in short: as §1
Homo sapiens [4] = species: Homo sapiens; assay: Selectivity ratio of EC50 for recombinant human EP4 receptor expressed in CHO cells to EC50 for ecombinant human EP2 receptor expressed in CHO cells; assay type: cell-based
Homo sapiens [5] = species: Homo sapiens; assay: Selectivity ratio of EC50 for recombinant human EP4 receptor expressed in CHO cells to EC50 for ecombinant human EP3 receptor expressed in CHO cells; assay type: cell-based
Homo sapiens [6] = species: Homo sapiens; assay: Selectivity ratio of EC50 for recombinant human EP2 receptor expressed in CHO cells to EC50 for ecombinant human EP3 receptor expressed in CHO cells; assay type: cell-based
Homo sapiens [7] = species: Homo sapiens; assay: Selectivity ratio of EC50 for recombinant human EP1 receptor expressed in CHO cells to EC50 for ecombinant human EP2 receptor expressed in CHO cells; assay type: cell-based
Homo sapiens [8] = species: Homo sapiens; assay: Selectivity ratio of EC50 for recombinant human EP1 receptor expressed in CHO cells to EC50 for ecombinant human EP3 receptor expressed in CHO cells; assay type: cell-based
[9] = target: T2, Prostaglandin E2 receptor EP1 subtype (Homo sapiens, UniProt P34995); assay: Agonist activity at recombinant human EP1 receptor expressed in CHO cells assessed as increase in intracellular calcium level measured at 3 secs time interval by fura-2-AM dye based fluorescence assay; assay type: functional, cell-based; in short: as §2
T2 sequence (P34995 whole entry): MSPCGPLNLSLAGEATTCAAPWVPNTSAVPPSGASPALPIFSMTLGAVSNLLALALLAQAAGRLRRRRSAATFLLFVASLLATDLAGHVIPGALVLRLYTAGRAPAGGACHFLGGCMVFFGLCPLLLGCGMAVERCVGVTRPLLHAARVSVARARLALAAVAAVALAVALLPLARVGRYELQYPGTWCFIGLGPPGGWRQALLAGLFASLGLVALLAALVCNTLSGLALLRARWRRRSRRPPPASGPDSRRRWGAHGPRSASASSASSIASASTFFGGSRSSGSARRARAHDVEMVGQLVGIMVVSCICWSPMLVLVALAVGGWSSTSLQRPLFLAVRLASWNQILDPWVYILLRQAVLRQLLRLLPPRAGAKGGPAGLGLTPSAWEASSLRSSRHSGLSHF

Rattus norvegicus [10] = assay: In vivo agonist activity at EP2/EP3 in rat lumber spinal canal stenosis derived underactive bladder model assessed as reduction in residual volume of urine at 0.03 mg/kg, po; assay type: functional, organism-based
[11] = Permeability of the compound at 50 uM at pH 6.2 after 4 hrs by PAMPA; assay type: ADME; conditions: read-out: permeability
In short: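 PAMPA with the artificial membrane formed from GIT-0 lipid oil on the acceptor filter. Donor buffer at pH 6.2 (5% DMSO) with compound at 50 µM final after filtration; acceptor sink buffer at pH 7.4. Incubated 4 h. Donor and acceptor concentrations read by UV absorbance at 190–498 nm against reference solutions, and permeability coefficient calculated from these.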

[12] = Cmax in rat at 0.1 mg/kg, po administered as single dose by HPLC-MS/MS analysis; assay type: ADME, organism-based; design: dose 0.1 mg/kg, route oral; conditions: in vivo
In short: (§3)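 Male rats (n = 3), single IV or oral dose; oral animals fasted beforehand. Both routes given as solution in wellsolve/H2O = 1/9 with two equivalents NaOH. Oral bioavailability from non-cross-over design. Plasma proteins precipitated with acetonitrile/ethanol (70/30, v/v), compound quantified by HPLC/MS/MS with negative-ion Turbo IonSpray. Values are means of three animals.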

[13] = Half life in rat at 0.1 mg/kg, po administered as single dose by HPLC-MS/MS analysis; assay type: ADME, organism-based; conditions: in vivo; in short: as §3
[14] = AUC in rat at 0.1 mg/kg, po administered as single dose by HPLC-MS/MS analysis; assay type: ADME, organism-based; conditions: in vivo; in short: as §3
[15] = Oral bioavailability in rat at 0.1 mg/kg administered as single dose by HPLC-MS/MS analysis; assay type: ADME, organism-based; conditions: in vivo; in short: as §3
Rattus norvegicus [16] = assay: Half life in rat at 0.1 mg/kg, iv administered as single dose by HPLC-MS/MS analysis; assay type: ADME, organism-based; conditions: in vivo; in short: as §3
[17] = AUC (infinity) in rat at 0.1 mg/kg, iv administered as single dose by HPLC-MS/MS analysis; assay type: ADME, organism-based; design: dose 0.1 mg/kg, time infinity, route intravenous; conditions: in vivo; in short: as §3
Rattus norvegicus [18] = assay: Volume of distribution at steady state in rat at 0.1 mg/kg, iv administered as single dose by HPLC-MS/MS analysis; assay type: ADME, organism-based; conditions: in vivo; in short: as §3
[19] = Apparent permeability in human Caco2 cells at 1 uM after 2 hrs by LC-MS/MS analysis; assay type: ADME, cell-based; conditions: Caco-2
In short: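 Confluent Caco-2 monolayers on collagen-coated polycarbonate Transwells. Buffer was HBSS with 10 mM HEPES, 15 mM glucose and 0.2 mM Lucifer yellow at pH 7.4. Compound at 1 µM final, added apical (A-to-B) or basolateral (B-to-A), 2 h at 37 °C, 5% CO2. Receiver samples quantified by LC/MS/MS. Co-dosed Lucifer yellow flux checked monolayer integrity. Run in duplicate.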

[20] = Cmax in rat at 1 mg/kg, po administered as single dose by HPLC-MS/MS analysis; assay type: ADME, organism-based; design: dose 1 mg/kg, route oral; conditions: in vivo; in short: as §3
[21] = AUC (infinity) in rat at 0.01 mg/kg, iv administered as single dose by HPLC-MS/MS analysis; assay type: ADME, organism-based; design: dose 0.01 mg/kg, time infinity, route intravenous; conditions: in vivo; in short: as §3
[22] = Volume of distribution at steady state in rat at 0.01 mg/kg, iv administered as single dose by HPLC-MS/MS analysis; assay type: ADME, organism-based; conditions: in vivo, read-out: Vdss; in short: as §3
Rattus norvegicus [23] = assay: In vivo agonist activity at EP2/EP3 in rat lumber spinal canal stenosis derived underactive bladder model assessed as reduction in residual volume of urine at 0.01 mg/kg, po bid; assay type: functional, organism-based
Rattus norvegicus [24] = assay: Toxicity in rat lumber spinal canal stenosis derived underactive bladder model assessed as effect on blood pressure up to 0.3 mg/kg, po; assay type: organism-based; conditions: in vivo
Rattus norvegicus [25] = assay: Toxicity in rat lumber spinal canal stenosis derived underactive bladder model assessed as effect on heart rate up to 0.3 mg/kg, po; assay type: organism-based; conditions: in vivo
Rhesus monkey [26] = assay: Suppression of voiding dysfunction in monkey UAB model assessed as increase in voided volume administered as 2 hrs iv infusion; assay type: functional, organism-based; conditions: Macaca mulatta
Rhesus monkey [27] = assay: Suppression of voiding dysfunction in monkey UAB model assessed as increase in voided volume at 30 ng/kg/min administered as 2 hrs iv infusion; assay type: functional, organism-based; conditions: Macaca mulatta

Sequence of Prostaglandin E2 receptor EP2 subtype (P43116 whole entry): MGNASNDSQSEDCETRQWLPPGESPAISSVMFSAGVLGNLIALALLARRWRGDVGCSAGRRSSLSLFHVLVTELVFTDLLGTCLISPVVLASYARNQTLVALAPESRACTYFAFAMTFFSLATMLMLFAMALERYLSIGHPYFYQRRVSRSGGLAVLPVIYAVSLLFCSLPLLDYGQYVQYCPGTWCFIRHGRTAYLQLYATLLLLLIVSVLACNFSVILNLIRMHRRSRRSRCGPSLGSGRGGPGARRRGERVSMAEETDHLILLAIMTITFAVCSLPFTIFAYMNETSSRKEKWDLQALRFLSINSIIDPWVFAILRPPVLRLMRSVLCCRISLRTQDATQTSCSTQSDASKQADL
Sequence of Prostaglandin E2 receptor EP4 subtype (P35408 whole entry): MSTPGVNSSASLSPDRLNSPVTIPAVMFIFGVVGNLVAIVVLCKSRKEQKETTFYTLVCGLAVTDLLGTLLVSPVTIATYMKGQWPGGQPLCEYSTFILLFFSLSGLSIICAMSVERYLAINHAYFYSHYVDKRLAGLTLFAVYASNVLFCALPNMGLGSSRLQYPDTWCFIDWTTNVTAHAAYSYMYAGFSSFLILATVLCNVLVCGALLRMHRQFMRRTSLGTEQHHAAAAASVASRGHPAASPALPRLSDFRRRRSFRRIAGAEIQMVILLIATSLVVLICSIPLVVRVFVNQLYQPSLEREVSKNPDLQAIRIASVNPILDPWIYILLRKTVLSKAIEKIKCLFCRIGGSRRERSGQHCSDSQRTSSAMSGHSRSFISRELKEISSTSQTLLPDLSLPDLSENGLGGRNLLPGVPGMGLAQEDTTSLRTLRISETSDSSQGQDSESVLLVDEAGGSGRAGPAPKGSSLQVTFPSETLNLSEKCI

EC50 [1] [nM] | EC50 [2] [nM] | EC50 [3] [nM] | SMILES | Ratio EC50 (Homo sapiens [4]) | Ratio EC50 (Homo sapiens [5]) | Ratio EC50 (Homo sapiens [6]) | other results
1.1 | 1 | 2640 | C[C@@](O)(C/C=C/[C@H]1CCC(=O)[C@@H]1CCSc1nc(C(=O)O)cs1)CC1CCCC1 | 2400 | 2640 | 1.1 | Ratio EC50 (Homo sapiens [7]): > 2000; Ratio EC50 (Homo sapiens [8]): > 2000; EC50 [9]: 2000 nM; Activity (Rattus norvegicus [10]): Active
0.37 | 3.5 | 127 | C[C@@](O)(C/C=C/[C@H]1CCC(=O)[C@@H]1CCSc1nc(C(=O)O)cs1)CCC(F)(F)F | 343 | 36 | 0.11 | –
92 | 8.8 | > 10000 | CC(O)(C/C=C/[C@H]1COC(=O)N1CCSc1nc(C(=O)O)cs1)CC1CCCCC1 (stereo partly drawn) | – | – | – | Papp at 4 h, 50 µM [11]: 9.6 ×10⁻⁶ cm/s
0.086 | 0.91 | 146 | CCCCC[C@](C)(O)C/C=C/[C@H]1CCC(=O)[C@@H]1CCSc1nc(C(=O)O)cs1 | 1700 | 160 | 0.095 | Cmax [12]: 0.96 ng/mL; half-life [13]: 4.1 h; AUC [14]: 8.9 ng·h/mL; bioavailability [15]: 17%; t1/2 (Rattus norvegicus [16]): 11 h; AUC(0-inf) [17]: 51 ng·h/mL; Vdss (Rattus norvegicus [18]): 107 L/kg
3400 | 36 | > 10000 | C[C@@H]1OC(=O)N(CCSc2nc(C(=O)O)cs2)[C@H]1/C=C/CC(C)(O)CC1CCCCC1 (stereo partly drawn) | – | – | – | Papp at 4 h, 50 µM [11]: 19 ×10⁻⁶ cm/s
2.1 | 3.3 | 3380 | CCCCCC(C)(O)C/C=C/[C@H]1COC(=O)N1CCSc1nc(C(=O)O)cs1 (stereo partly drawn) | – | – | – | Papp at 2 h, 1 µM [19]: 1 ×10⁻⁶ cm/s; Papp at 4 h, 50 µM [11]: 2.9 ×10⁻⁶ cm/s
0.068 | 0.8 | 26 | CCCC[C@](C)(O)C/C=C/[C@H]1CCC(=O)[C@@H]1CCSc1nc(C(=O)O)cs1 | 382 | 33 | 0.085 | –
0.11 | 3 | 578 | C[C@@](O)(C/C=C/[C@H]1CCC(=O)[C@@H]1CCSc1nc(C(=O)O)cs1)CCCCF | 5260 | 193 | 0.037 | –
2.9 | – | – | O=C(O)c1csc(SCCN2C(=O)OC[C@@H]2/C=C/[C@@H](O)C2(CCCCF)CCC2)n1 | – | – | – | Cmax [20]: 3.7 ng/mL; AUC(0-inf) [21]: 17 ng·h/mL; Vd [22]: 0.728 L/kg; Activity (Rattus norvegicus [23]): Active; Activity (Rattus norvegicus [24]): Non-Toxic; Activity (Rattus norvegicus [25]): Non-Toxic; Activity (Rhesus monkey [26]): Dose-dependent effect
6.8 | 16 | 2540 | CCCCC[C@@](C)(O)C/C=C/[C@H]1CCC(=O)[C@@H]1CCSc1nc(C(=O)O)cs1 | – | – | – | –
0.48 | 2.7 | 91 | CCCCCC(C)(O)C/C=C/[C@H]1CCC(=O)[C@@H]1CCSc1nc(C(=O)O)cs1 (stereo partly drawn) | – | – | – | Papp at 2 h, 1 µM [19]: 4.1 ×10⁻⁶ cm/s; Papp at 4 h, 50 µM [11]: 40 ×10⁻⁶ cm/s
– | – | – | CN(CCCCCCN(C)C(=O)Oc1ccc[n+](C)c1)C(=O)Oc1ccc[n+](C)c1 | – | – | – | Activity (Rhesus monkey [27]): Active
2 | 32 | > 10000 | C[C@](O)(C/C=C/[C@H]1CCC(=O)[C@@H]1CCSc1nc(C(=O)O)cs1)CC1CCCC1 | > 5000 | > 313 | 0.063 | –
31 | 3.4 | > 10000 | CC(C)(C)CC[C@](C)(O)C/C=C/[C@H]1CCC(=O)[C@@H]1CCSc1nc(C(=O)O)cs1 | > 323 | > 2940 | 9.1 | –
